Four compounds from ChEMBL document CHEMBL4680131, “Fangchinoline derivatives induce cell cycle arrest and apoptosis in human leukemia cell lines via suppression of the PI3K/AKT and MAPK signaling pathway” (Eur J Med Chem, 2020) can be followed below.

Test [1] has as its system HEL. In words: Cytotoxicity against human HEL cells assessed as reduction in cell viability incubated for 48 hrs by MTT assay. It is filed as functional, cell-based. The essentials:
(§1)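 MTT viability after 48 h exposure. Cells (1×10^4/well) were allowed 24 h at 37 °C before dosing. Leukemia lines were grown in RPMI and breast lines in high-glucose DMEM, each with 5% FBS under 5% CO2. MTT was added for 4 h, formazan dissolved in DMSO, and absorbance read at 490 nm. Triplicate wells; values averaged over at least 3 independent experiments.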
A general note: Tetrazolium dyes change colour on reduction, which living cells bring about.

Test [2] deals with K562. Nature of the test: Cytotoxicity against human K562 cells assessed as reduction in cell viability incubated for 48 hrs by MTT assay. It is filed as functional, cell-based. Conditions: K562, 48 h. The essentials:
as §1

In test [3] the test system is MDA-MB-231. Nature of the test: Cytotoxicity against human MDA-MB-231 cells assessed as reduction in cell viability incubated for 48 hrs by MTT assay. Conditions: MDA-MB-231, 48 h. It is filed as functional, cell-based. The essentials:
as §1

Test [4] deals with MCF7. In words: Cytotoxicity against human MCF-7 cells assessed as reduction in cell viability incubated for 48 hrs by MTT assay. It is filed as functional, cell-based. The settings on record: MCF7, 48 h. The essentials: as §1
Test [5] has as its system HEL. In words: Antiproliferative activity against human HEL cells assessed as reduction in cell viability incubated for 12 to 72 hrs by MTT assay. Conditions: dose 0.5-2 µM, time 12-72 hrs. It is filed as functional, cell-based. The essentials:
(§2)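 HEL cells were kept in RPMI with 5% FBS at 37 °C and 5% CO2. They were seeded at 1×10^4/well and given 24 h before dosing. Exposure ran 12, 24, 36, 48 or 72 h, then MTT was added for 4 h, formazan dissolved in DMSO, and absorbance read at 490 nm. Triplicate wells, repeated at least three times.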

Test [6] relates to HEL. Nature of the test: Antiproliferative activity against human HEL cells assessed as reduction in cell viability at 0.5 to 2 uM by MTT assay. It is filed as functional, cell-based. The settings on record: dose 0.5-2 µM, time 12.0 hrs, TDE = time-dependent effect. The essentials: as §2
In test [7] the test system is HEL. Nature of the test: Induction of cell cycle arrest in human HEL cells assessed as accumulation of cells at G0/G1 phase measured after 1 hrs by flow cytometry. It is filed as functional, cell-based. The essentials:
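HEL cells (2×10^5/well) were given DMSO or compound, then fixed in ice-cold 70% ethanol at 4 °C overnight and washed in PBS. Cells were stained 1 h at 37 °C in the dark with PBS containing 50 µg/mL PI and 100 µg/mL RNase. DNA content was analyzed by flow cytometry.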
For orientation: Flow cytometry measures light scatter and fluorescence of single cells or particles in a stream.

Test [8] has as its system HEL. In words: Induction of cell cycle arrest in human HEL cells assessed as down regulation of cMyc incubated for 1 hr by Western blot analysis. Type of test: functional, cell-based. The essentials: (§3)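 HEL cells were lysed in RIPA after compound or DMSO treatment. Lysates were run on 10% SDS-PAGE, transferred to PVDF and blocked in 5% BSA for 1 h. Blots were probed overnight at 4 °C with antibodies to PARP, caspase-3, caspase-9, c-MYC or p21, then HRP secondary for 2 h, and detected by ECL. β-actin served as loading control.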

Test [9] deals with HEL. Nature of the test: Induction of cell cycle arrest in human HEL cells assessed as up regulation of p21 incubated for 1 hr by Western blot analysis. Type of test: functional, cell-based. The essentials:
as §3

Test [10] has as its system HEL. In words: Induction of apoptosis in human HEL cells assessed as viable cells by Annexin-V/propidium iodide staining-based flow cytometric analysis (reference value: 96.62%). Type of test: functional.
Test [11] has as its system HEL. Nature of the test: Induction of apoptosis in human HEL cells assessed as early apoptotic cells by Annexin-V/propidium iodide staining-based flow cytometric analysis (reference value: 2.26%). Type of test: functional.
In test [12] the test system is HEL. In words: Induction of apoptosis in human HEL cells assessed as late apoptotic cells by Annexin-V/propidium iodide staining-based flow cytometric analysis (reference value: 0.76%). Type of test: functional.
The subject of test [13] is HEL. In words: Induction of apoptosis in human HEL cells assessed as necrotic cells by Annexin-V/propidium iodide staining-based flow cytometric analysis (reference value: 0.34%). It is filed as functional.
Test [14] deals with HEL. In words: Induction of apoptosis in human HEL cells assessed as increase in PARP cleavage by Western blot analysis. It is filed as functional, cell-based. The essentials:
as §3

Test [15] has as its system HEL. Nature of the test: Induction of apoptosis in human HEL cells assessed as increase in caspase 3 cleavage by Western blot analysis. Type of test: functional, cell-based. The essentials:
as §3

In test [16] the test system is HEL. Nature of the test: Induction of apoptosis in human HEL cells assessed as increase in caspase 9 cleavage by Western blot analysis. Type of test: functional, cell-based. The essentials: as §3
A general note: Immunoblotting shows a protein as a band on a membrane.

In test [17] the test system is HEL. Nature of the test: Inhibition of Akt in human HEL cells assessed as PI3K/AKT phosphorylation at 2.5 uM after 8 hrs by Western blot analysis. It is filed as cell-based. The essentials: (§4)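 HEL cells were treated with 2.5 µM for 8 h, with DMSO as control. RIPA lysates were run on 10% SDS-PAGE and transferred to PVDF. Blots were blocked in 5% BSA, incubated overnight at 4 °C with antibodies to total and phospho Akt, ERK and JNK, then HRP secondary, and detected by ECL. Bands were normalized to β-actin; means ± SD of triplicates in three independent runs; t-test.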

Test [18] deals with HEL. In words: Inhibition of ERK phosphorylation in human HEL cells at 2.5 uM after 8 hrs by Western blot analysis. Type of test: cell-based. The essentials:
as §4

Test [19] can be described thus: Inhibition of AKT (unknown origin) by ELISA assay. Also noted: species or system Homo sapiens. The essentials: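 Akt kinase activity kit run per the manufacturer's protocol. Akt source was lysate of compound-treated human leukemia HEL cells, purified on a Mono Q anion-exchange column before the kinase measurement. HEL cells were grown in RPMI with 5% FBS at 37 °C and 5% CO2. The value is reported as an IC50.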

Test [20] relates to HEL. In words: Potency index, ratio of fangchinoline IC50 to test compound IC50 for human HEL cells. Type of test: functional.
Test [21] has as its system MDA-MB-231. In words: Potency index, ratio of fangchinoline IC50 to test compound IC50 for human MDA-MB-231 cells. Type of test: functional.
The subject of test [22] is MCF7. In words: Potency index, ratio of fangchinoline IC50 to test compound IC50 for human MCF-7 cells. It is filed as functional.
Test [23] has as its system HEL. Nature of the test: Potency index, ratio of vincristine IC50 to test compound IC50 for human HEL cells. It is filed as functional.
Test [24] concerns MDA-MB-231. Nature of the test: Potency index, ratio of vincristine IC50 to test compound IC50 for human MDA-MB-231 cells. Type of test: functional.
Test [25] deals with MCF7. In words: Potency index, ratio of vincristine IC50 to test compound IC50 for human MCF-7 cells. It is filed as functional.
The test system of test [26] is HEL. In words: Induction of apoptosis in human HEL cells assessed as increase in JNK phosphorylation at 2.5 uM after 8 hrs by Western blot analysis. It is filed as functional, cell-based. The essentials:
as §4

Structures are written as SMILES. The source made the active and inactive calls. The rule behind the calls is not given here.

`COc1ccc2cc1Oc1ccc(cc1)C[C@H]1c3cc(c(OC)cc3CCN1C)Oc1c(OC(=O)C3CCCS3)c(OC)cc3c1[C@H](C2)N(C)CC3` (some centres undefined): the IC50 in test [1] was 1.52 µM; in test [2], 1.53 µM; in test [3], 1.6 µM; in test [4], 4.01 µM; in test [19], 0.55 µM. In addition, the Activity result is “Dose-dependent effect” in test [5]; “Tde” in test [6]; 48.12% in test [10]; 19.97% in test [11]; 27.92% in test [12]; 3.38% in test [13]. Further, the result in test [7], in test [8], in test [9], in [14], in test [15] and in [16] was Active. In addition, in [26], the result was Active. In addition, the inhibition entry in test [17] and in [18] was “Active” each time. In addition, the “Ratio IC50” value came out at 15 in test [20]; 36 in test [21]; 9 in test [22]; 10 in test [23]; 10 in test [24]; 10 in test [25].
Regarding `COc1ccc2cc1Oc1ccc(cc1)C[C@H]1c3cc(c(OC)cc3CCN1C)Oc1c(O)c(OC)cc3c1[C@H](C2)N(C)CC3` [FANGCHINOLINE], the IC50 in [1] is 22.7 µM; in test [2], 5.94 µM; in [3], 58.6 µM; in test [4], 17.4 µM; in test [19] it was over 20 µM.
`CC[C@]1(O)C[C@@H]2CN(CCc3c([nH]c4ccccc34)[C@@](C(=O)OC)(c3cc4c(cc3OC)N(C)[C@H]3[C@@](O)(C(=O)OC)[C@H](OC(C)=O)[C@]5(CC)C=CCN6CC[C@]43[C@@H]65)C2)C1` [VINBLASTINE]: the IC50 was found to be 16 µM in test [1], 9.49 µM in test [2], 17.7 µM in test [3] and 37.5 µM in [4].
Turning to `COc1ccc2cc1Oc1ccc(cc1)C[C@H]1c3cc(c(OC)cc3CCN1C)Oc1c(OC(=O)C(C)(C)C)c(OC)cc3c1[C@H](C2)N(C)CC3`, the IC50 in test [1] turned out to be 3.73 µM; in [2], 4.03 µM; in test [3], 8.56 µM; in test [4], 7.69 µM.

For orientation: IC50 means the concentration at which inhibition is half-maximal.
